{"source": "ChEMBL document CHEMBL1153527", "about": "“Discovery of a novel series of quinolone and naphthyridine derivatives as potential topoisomerase I inhibitors by scaffold modification” (J Med Chem, 2009)", "key": {"[1]": {"test_system": "SK-OV-3", "test": "Reduction in topoisomerase 1 expression in human SKOV3 cells by immunocytochemistry", "type": "functional, cell-based", "outline": "(§1)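 HT-29 and SKOV-3 cells were grown on slides and treated with compound at several concentrations, with an untreated control. Cells were fixed and permeabilised, and endogenous peroxidase was quenched with 0.3% H2O2/methanol. After blocking with 10% goat serum, slides were stained with anti-Top I (1:100, 10 h), then biotinylated secondary and avidin-biotin-HRP, and developed with DAB.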"}, "[2]": {"test_system": "HT-29", "test": "Cytotoxicity against human HT-29 cells after 48 hrs by MTT assay", "type": "functional, cell-based", "conditions": "HT-29, 48 h", "outline": "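Cells were seeded at about 5 × 10^3 per well, then given serum-free medium containing 0-10 μM test compound for 48 h at 37 °C. MTT was added at 0.5 mg/mL final for 4 h at 37 °C. Formazan was dissolved in DMSO and OD570 read. IC50 values (50% cell death) came from a fitted log concentration-response curve.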"}, "[3]": {"test_system": "A2780", "test": "Cytotoxicity against human A2780 cells after 48 hrs by MTT assay", "type": "functional, cell-based", "conditions": "A2780, 48 h"}, "[4]": {"test_system": "Mus musculus", "test": "Toxicity in athymic BALB/c nude mouse xenografted with human HT-29 cells assessed as change in body weight at 150 mg/kg, ip for 10 days measured after 30 days", "type": "organism-based", "design": "dose 150 mg/kg, route intraperitoneal", "conditions": "in vivo, 720 h", "outline": "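Nude mouse HT-29 xenograft model as above: female athymic BALB/c, 18-22 g, n=6 per group. Dosing was i.p. daily in 400 μL for 10 consecutive days at 75 or 150 mg/kg, with saline controls. Body weight and tumour volume were recorded every 4 days, and the study ended on day 30. Weights were compared with controls by Student's t test.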"}, "[5]": {"target": "T1, DNA topoisomerase 1 (Homo sapiens) (UniProt P11387)", "T1 sequence (whole entry)": "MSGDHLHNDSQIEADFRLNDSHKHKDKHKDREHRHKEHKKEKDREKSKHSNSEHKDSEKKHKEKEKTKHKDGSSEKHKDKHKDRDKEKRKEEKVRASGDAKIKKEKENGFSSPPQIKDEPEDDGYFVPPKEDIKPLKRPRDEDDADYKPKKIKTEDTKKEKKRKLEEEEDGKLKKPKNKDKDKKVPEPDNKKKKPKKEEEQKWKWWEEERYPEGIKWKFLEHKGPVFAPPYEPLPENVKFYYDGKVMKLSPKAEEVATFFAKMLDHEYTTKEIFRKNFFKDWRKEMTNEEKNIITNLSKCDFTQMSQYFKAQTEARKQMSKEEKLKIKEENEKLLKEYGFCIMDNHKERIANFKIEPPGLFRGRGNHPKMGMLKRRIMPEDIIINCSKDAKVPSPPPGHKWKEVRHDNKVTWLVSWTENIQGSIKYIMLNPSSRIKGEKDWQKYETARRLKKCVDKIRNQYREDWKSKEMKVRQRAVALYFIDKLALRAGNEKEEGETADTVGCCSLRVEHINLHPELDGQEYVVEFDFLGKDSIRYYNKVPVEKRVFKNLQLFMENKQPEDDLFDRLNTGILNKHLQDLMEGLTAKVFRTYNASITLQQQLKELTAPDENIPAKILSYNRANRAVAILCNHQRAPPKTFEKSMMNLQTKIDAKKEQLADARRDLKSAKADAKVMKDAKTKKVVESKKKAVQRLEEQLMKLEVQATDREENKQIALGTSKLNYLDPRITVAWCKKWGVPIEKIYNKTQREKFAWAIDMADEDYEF", "test": "Induction of human topoisomerase 1-mediated chromosomal DNA strand breaks in HT-29 cells at 10 uM after 1 hr by comet assay", "type": "cell-based", "outline": "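HT-29 cells were seeded at 1 × 10^4 per well and attached overnight, then treated for 1 h. Untreated cells served as negative control. Cells in low-melting agarose on precoated slides were lysed at pH 10.5 for 30 min at 4 °C and unwound in 300 mM NaOH/1 mM EDTA (pH >13) for 30 min at 4 °C. Electrophoresis ran 10 min at 16 V, with SYBR Gold staining. Read-out was mean % tail DNA from ≥50 nuclei, duplicates in three independent experiments.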"}, "[6]": {"test_system": "AGS", "test": "Cytotoxicity against human AGS cells expressing wild type p53 after 48 hrs by SRB assay", "type": "functional, cell-based", "outline": "(§2)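 Cell lines came from CCRC, Taiwan. Cells were seeded at about 5 × 10^3 per well and left overnight. They were then given serum-free medium containing 0-10 μM compound (0.08-10 μM serial dilutions) for 48 h at 37 °C. Cells were fixed with TCA (10% final), stained with SRB (0.4% final), and the dye was dissolved in 10 mM Tris with A515 read. IC50 was taken from a fitted log concentration-response curve.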"}, "[7]": {"test_system": "MCF7", "test": "Cytotoxicity against estrogen receptor-positive human MCF7 cells expressing wild type p53 after 48 hrs by SRB assay", "type": "functional, cell-based", "conditions": "MCF7, 48 h", "outline": "as §2"}, "[8]": {"test_system": "HT-29", "test": "Induction of apoptosis in human HT-29 cells assessed as apoptotic cells at 5 ug/mL after 24 hrs by annexin V/propidium iodide-based flow cytometry", "type": "functional", "outline": "(§3)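 SKOV-3 or HT-29 cells (1-5 × 10^6 cells/mL) were incubated with 0, 5 or 10 μg/mL compound for 24 h. They were then washed and stained with EGFP-Annexin V/PI and analysed immediately by flow cytometry. Annexin V+/PI− cells were scored as apoptotic; PI-permeant cells were scored as necrotic.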"}, "[9]": {"test_system": "HT-29", "test": "Induction of apoptosis in human HT-29 cells assessed as increase in accumulation at sub-G1 phase at 1 uM after 48 hrs by flow cytometry", "type": "functional", "outline": "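HT-29 cells were exposed to vehicle or 1, 5 or 10 μM compound for 6, 12, 24 or 48 h. Floating and attached cells were collected, fixed in 70% ethanol and treated with 0.1% Triton X-100. They were stained with PI at 50 μg/mL plus RNaseA at 50 μg/mL for 30 min at room temperature in the dark. FL2 DNA content was read on 10000 cells by flow cytometry. The sub-G1 fraction was taken as apoptotic.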"}, "[10]": {"test_system": "HT-29", "test": "Induction of apoptosis in human HT-29 cells assessed as morphological changes at 5 ug/mL after 24 hrs by immunostaining", "type": "functional, cell-based", "outline": "(§4)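 SKOV3 and HT-29 cells were treated with 0.25 or 5 μg/mL for 24 h. Cell morphology was assessed by microscopy after fixation in 4% formaldehyde and Hoechst 33342 staining (10 μg/mL), against an untreated control.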"}, "[11]": {"test_system": "SK-OV-3", "test": "Induction of apoptosis in human SKOV3 cells assessed as apoptotic cells at 5 ug/mL after 24 hrs by annexin V/propidium iodide-based flow cytometry", "type": "functional", "outline": "as §3"}, "[12]": {"test_system": "K562", "test": "Cytotoxicity against p53-deficient human K562 cells after 48 hrs by SRB assay", "type": "functional, cell-based", "conditions": "K562, 48 h"}, "[13]": {"test_system": "HT-29", "test": "Reduction in topoisomerase 1 expression in human HT-29 cells by immunocytochemistry", "type": "functional, cell-based", "outline": "as §1"}, "[14]": {"test_system": "HT-29", "test": "Induction of apoptosis in human HT-29 cells assessed as morphological changes at 0.25 ug/mL after 24 hrs by immunostaining", "type": "functional, cell-based", "outline": "as §4"}, "[15]": {"test": "Cytotoxicity against p53-deficient human Hep3B cells after 48 hrs by SRB assay", "type": "functional, cell-based, Hep 3B2", "outline": "as §2"}, "[16]": {"test_system": "KB", "test": "Cytotoxicity against human KB cells after 48 hrs by MTT assay", "type": "functional, cell-based"}, "[17]": {"test_system": "SK-OV-3", "test": "Induction of apoptosis in human SKOV3 cells assessed as apoptotic cells at 10 ug/mL after 24 hrs by annexin V/propidium iodide-based flow cytometry", "type": "functional", "outline": "as §3"}}, "note": "The source made the active and inactive calls. The calls are words filed in the database; no cut-off is given here.", "data": [{"compound": "CCn1cc(-c2nc3ccc([N+](=O)[O-])cc3o2)c(=O)c2cc(F)c(N3CCNC(C)C3)c(F)c21", "note": "(stereo not given)", "values": [{"measurement": "Activity", "setting": "[1]", "value": "Dose-dependent effect"}, {"measurement": "IC50", "setting": "[2]", "value": 0.37, "unit": "µg/mL"}, {"measurement": "IC50", "setting": "[3]", "value": 0.2, "unit": "µM"}, {"measurement": "Activity", "setting": "[4]", "value": "Non-toxic"}, {"measurement": "Activity", "setting": "[5]", "value": 48, "unit": "%"}, {"measurement": "GI50", "setting": "[6]", "value": 0.7, "unit": "µM"}, {"measurement": "IC50", "setting": "[6]", "value": 3.5, "unit": "µM"}, {"measurement": "GI50", "setting": "[7]", "value": 3, "unit": "µM"}, {"measurement": "IC50", "setting": "[7]", "value": 6.8, "unit": "µM"}, {"measurement": "Activity", "setting": "[8]", "value": 23.5, "unit": "%"}, {"measurement": "Activity", "setting": "[9]", "value": 35.5, "unit": "%"}, {"measurement": "Activity", "setting": "[10]", "value": "Active"}, {"measurement": "Activity", "setting": "[11]", "value": 7.4, "unit": "%"}, {"measurement": "IC50", "setting": "[12]", "value": 4.6, "unit": "µM"}, {"measurement": "Activity", "setting": "[13]", "value": "Dose-dependent effect"}, {"measurement": "Activity", "setting": "[14]", "value": "Active"}, {"measurement": "GI50", "setting": "[15]", "value": 1.5, "unit": "µM"}, {"measurement": "IC50", "setting": "[15]", "value": 3.9, "unit": "µM"}, {"measurement": "IC50", "setting": "[16]", "value": 0.6, "unit": "µM"}, {"measurement": "Activity", "setting": "[17]", "value": 13.6, "unit": "%"}]}]}
